Laboratory results as given in ChEMBL document CHEMBL1131314, “New cyclooxygenase-2/5-lipoxygenase inhibitors. 1. 7-tert-buty1-2,3-dihydro-3,3-dimethylbenzofuran derivatives as gastrointestinal safe antiinflammatory and analgesic agents: discovery and variation of the 5-keto substituent” (J Med Chem, 1998).

Tests used:
[1] = molecular target: T1, Prostaglandin G/H synthase 2 (Homo sapiens, UniProt P35354)
T1 sequence (P35354 whole entry): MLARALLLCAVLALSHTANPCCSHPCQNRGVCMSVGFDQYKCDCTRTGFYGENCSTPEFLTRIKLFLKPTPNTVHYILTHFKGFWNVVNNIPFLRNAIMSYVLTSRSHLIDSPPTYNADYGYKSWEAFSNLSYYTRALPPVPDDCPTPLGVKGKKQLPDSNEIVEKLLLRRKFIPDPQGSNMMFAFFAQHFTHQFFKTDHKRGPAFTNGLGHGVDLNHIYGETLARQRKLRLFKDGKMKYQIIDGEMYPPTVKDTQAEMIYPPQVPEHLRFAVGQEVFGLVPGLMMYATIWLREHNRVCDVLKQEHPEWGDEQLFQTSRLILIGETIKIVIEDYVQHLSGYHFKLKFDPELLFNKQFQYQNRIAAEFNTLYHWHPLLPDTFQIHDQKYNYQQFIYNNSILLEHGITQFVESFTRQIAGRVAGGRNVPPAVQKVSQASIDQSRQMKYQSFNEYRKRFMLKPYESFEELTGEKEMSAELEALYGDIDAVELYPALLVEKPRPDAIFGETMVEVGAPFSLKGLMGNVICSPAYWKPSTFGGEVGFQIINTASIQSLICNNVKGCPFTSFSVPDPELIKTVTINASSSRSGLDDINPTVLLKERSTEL

[2] = molecular target: T2, Prostaglandin G/H synthase 1 (Homo sapiens, UniProt P23219); experiment: Concentration (in uM) to inhibit 50% of Prostaglandin G/H synthase 1 (COX-1) and is expressed in IC50.
Summary of the method: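 Human platelet microsomal fraction as enzyme, stored at -70 °C. Run 5 min at 37 °C, started by enzyme, stopped with HCl. PGF2α read by EIA, duplicates. IC50 taken from the percent-inhibition versus concentration curve.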

Rattus norvegicus = experiment: Carrageenan paw edema index (CPE index) as ratio of the reduction in paw volume relative to tebufelone at a po (peroral) dose of 50 mg/kg.; assay type: functional
[3] = molecular target: T2, Prostaglandin G/H synthase 1; experiment: Tested for selectivity for inhibition of human platelet derived COX-1 and recombinant human COX-2
Summary of the method: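 COX-1 was microsomes from human platelet concentrate and COX-2 was a sonicated lysate of Sf9 cells infected with baculovirus carrying human COX-2 cDNA. Each enzyme was added to AA (33 µM) and SnCl2 (0.5 mg/mL) in 50 mM Tris-HCl pH 7.5 and run 5 min at 37 °C, then stopped with HCl. PGF2α was measured by EIA, in duplicate. The value is IC50 COX-1/IC50 COX-2.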

Mus musculus [4] = experiment: % reduction in phenylquinone-induced abdominal constriction (PAC) at po (peroral) dose of 70 mg/kg in mice; assay type: functional, Abdomen
Mus musculus [5] = organism: Mus musculus; experiment: The compound was tested for the concentration to inhibit 50% of phenylquinone-induced abdominal constriction (PAC).; assay type: functional; conditions: Abdomen
Mus musculus [6] = experiment: Compound was tested for % reduction in phenylquinone-induced abdominal constriction (PAC) at po (peroral) dose of 70 mg/kg in mice; assay type: functional; conditions: Abdomen
[7] = molecular target: Arachidonate 5-lipoxygenase (Rattus norvegicus); experiment: The compound was tested for the concentration (in uM) to inhibit 50% of 5-Lipoxygenase (5-LOX) and is expressed in IC50.

T2 sequence (P23219 whole entry): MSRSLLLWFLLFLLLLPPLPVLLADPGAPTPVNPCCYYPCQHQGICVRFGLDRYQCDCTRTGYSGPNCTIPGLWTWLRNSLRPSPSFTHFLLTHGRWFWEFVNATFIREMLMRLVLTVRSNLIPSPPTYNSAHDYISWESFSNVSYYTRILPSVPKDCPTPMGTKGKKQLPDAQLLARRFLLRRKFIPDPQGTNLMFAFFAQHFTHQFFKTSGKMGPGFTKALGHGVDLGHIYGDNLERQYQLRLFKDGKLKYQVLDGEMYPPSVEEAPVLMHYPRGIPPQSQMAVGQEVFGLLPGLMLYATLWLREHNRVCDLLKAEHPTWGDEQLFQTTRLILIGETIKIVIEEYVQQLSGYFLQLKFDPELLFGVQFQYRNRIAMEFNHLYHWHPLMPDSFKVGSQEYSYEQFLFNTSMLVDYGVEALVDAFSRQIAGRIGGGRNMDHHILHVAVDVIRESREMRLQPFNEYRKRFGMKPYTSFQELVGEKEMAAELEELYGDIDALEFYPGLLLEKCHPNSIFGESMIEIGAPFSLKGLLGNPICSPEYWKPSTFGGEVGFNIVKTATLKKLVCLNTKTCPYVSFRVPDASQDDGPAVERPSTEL

SMILES | IC50 [1] | IC50 [2] | CPE index (Rattus norvegicus) | further results
CCCCCC(=O)c1cc(C(C)(C)C)c2c(c1)C(C)(C)CO2 | 0.09 µM | > 10 µM | 0.4 | Selectivity [3]: > 111
CC(C)(C)c1cc(C(=O)C2CC2)cc2c1OCC2(C)C |  |  | 0.67 | Reduction (Mus musculus [4]): 85%
CC(C)(C)c1cc(C(=O)CS(C)(=O)=O)cc2c1OCC2(C)C |  |  | 0 | 
CCCC(=O)c1cc(C(C)(C)C)c2c(c1)C(C)(C)CO2 | 0.095 µM | 0.095 µM |  | Reduction (Mus musculus [4]): 85%
CC(=O)c1cc(C(C)(C)C)c2c(c1)C(C)(C)CO2 |  |  | 0.92 | Reduction (Mus musculus [4]): 78%
CC(C)(C)c1cc(C(=O)/C=C/CC2CC2)cc2c1OCC2(C)C | 0.25 µM | 0.8 µM | 0.18 | 
CC(C)(C)c1cc(C(=O)C2CCCC2)cc2c1OCC2(C)C |  |  | 0.65 | Reduction (Mus musculus [4]): 56%
CN(CC(=O)c1cc(C(C)(C)C)c2c(c1)C(C)(C)CO2)CC1CC1 | 2.5 µM | 30 µM | 0.38 | 
CC(C)(C)c1cc(C(=O)CCCC2CC2)cc2c1OCC2(C)C | 0.22 µM | 7 µM |  | 
C[S+]([O-])CC(=O)c1cc(C(C)(C)C)c2c(c1)C(C)(C)CO2 (centres undefined) |  |  | 1.01 | ED50 (Mus musculus [5]): 20 mg/kg
CC(C)(C)c1cc(C(=O)CC2CC2)cc2c1OCC2(C)C |  |  | 1.06 | 
CC(C)(C)c1cc(C(=O)c2ccccc2)cc2c1OCC2(C)C | 0.007 µM | 0.15 µM |  | Reduction (Mus musculus [4]): 34%
CSCCC(=O)c1cc(C(C)(C)C)c2c(c1)C(C)(C)CO2 |  |  | 0.7 | 
CC(C)(Cl)CC(=O)c1cc(C(C)(C)C)c2c(c1)C(C)(C)CO2 | 0.1 µM | 1 µM | 1.2 | ED50 (Mus musculus [6]): 16 mg/kg; IC50 [7]: 8 µM
CC(C)CCCC(=O)c1cc(C(C)(C)C)c2c(c1)C(C)(C)CO2 | 4.5 µM | 15 µM | 0.36 | Selectivity [3]: 3.3; IC50 [7]: 15 µM
CC(C)(C)c1cc(C(=O)C2CCCCC2)cc2c1OCC2(C)C |  |  | 0.36 | 
CC(=O)SCC(=O)c1cc(C(C)(C)C)c2c(c1)C(C)(C)CO2 |  |  | 0.95 | Reduction (Mus musculus [4]): 64%
CN(C)CCC(=O)c1cc(C(C)(C)C)c2c(c1)C(C)(C)CO2 |  |  | 0.32 | 

SMILES | IC50 [1] | IC50 [2] | CPE index (Rattus norvegicus) | further results
CSCC(=O)c1cc(C(C)(C)C)c2c(c1)C(C)(C)CO2 |  |  | 1.77 | Reduction (Mus musculus [4]): 35%
C#CCCCC(=O)c1cc(C(C)(C)C)c(O)c(C(C)(C)C)c1 [TEBUFELONE] | 0.1 µM | 0.25 µM |  | 
CCC(=O)c1cc(C(C)(C)C)c2c(c1)C(C)(C)CO2 |  |  | 1.14 | ED50 (Mus musculus [5]): 20 mg/kg
C#CCCCC(=O)c1cc(C(C)(C)C)c2c(c1)C(C)(C)CO2 | 0.015 µM | 0.06 µM |  | 
CC(C)(C)c1cc(C(=O)c2ccc(F)cc2)cc2c1OCC2(C)C |  |  | 0.52 | 
CC(C)=CC(=O)c1cc(C(C)(C)C)c2c(c1)C(C)(C)CO2 |  |  | 1.22 | Reduction (Mus musculus [4]): 50%
CC(C)(C)c1cc(C(=O)CCC2CC2)cc2c1OCC2(C)C |  |  | 0.18 | Reduction (Mus musculus [4]): 58%
CC(=O)OCC(=O)c1cc(C(C)(C)C)c2c(c1)C(C)(C)CO2 |  |  | 0.21 | 
CC(C)(C)c1cc(C(=O)CS(=O)(=O)CC2CC2)cc2c1OCC2(C)C | 2 µM | 5 µM | 0 | Selectivity [3]: 2.5
CC(C)(C)c1cccc2c1OCC2(C)C |  |  | 0.31 | 
CC(C)(C)c1cc(C(=O)CSCC2CC2)cc2c1OCC2(C)C | 0.4 µM | 0.65 µM | 0.62 | Reduction (Mus musculus [4]): 54%; Selectivity [3]: 1.6
COCCOCC(=O)c1cc(C(C)(C)C)c2c(c1)C(C)(C)CO2 |  |  | 0.52 | 
CC(C)(C)C(=O)c1cc(C(C)(C)C)c2c(c1)C(C)(C)CO2 |  |  | 0.3 | 
CC(O)c1cc(C(C)(C)C)c2c(c1)C(C)(C)CO2 (centres undefined) |  |  | 0 | 
CCCCC(=O)c1cc(C(C)(C)C)c2c(c1)C(C)(C)CO2 | 0.04 µM | 2 µM |  | 
CC(C)(C)c1cc(C(=O)c2ccccc2Cl)cc2c1OCC2(C)C |  |  | 0 | 
CC(C)(C)c1cc(C(=O)C[S+]([O-])CC2CC2)cc2c1OCC2(C)C (centres undefined) | 4 µM | 20 µM | 0.04 | Selectivity [3]: 5
CC(C)C(=O)c1cc(C(C)(C)C)c2c(c1)C(C)(C)CO2 |  |  | 1.25 | ED50 (Mus musculus [5]): 22 mg/kg
